Measurements from ChEMBL document CHEMBL1133178, “Synthesis and evaluation of "AZT-HEPT", "AZT-pyridinone", and "ddC-HEPT" conjugates as inhibitors of HIV reverse transcriptase” (J Med Chem, 2000).

How the values were obtained:
[1] = system: MT4; experiment: Effective concentration required to achieve 50% inhibition of HIV-1 IIIB multiplication in hT4 lymphoblastoid MT-4 cells using MTT assay; assay type: functional, cell-based; details: Homo sapiens
Method in brief: (§1)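 MT-4 cells infected with 50 TCID50 of HIV-1 IIIB; 30 min adsorption, free virus washed off, then cultured with a range of compound concentrations for 5 days. Protection from virus-induced cytopathogenicity was read by MTT reduction (OD 540 nm). EC50 taken from a median-effect plot of dose-effect data; means of duplicate experiments.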

[2] = (§2) Cytotoxic concentration which reduces the cell viability of HIV-1 IIIB infected PBM (peripheral blood mononuclear) cells; assay type: functional; details: Homo sapiens
[3] = Effective conc. required to achieve 50% inhibition of HIV-2 D194 multiplication in PBM (peripheral blood mononuclear) cells; assay type: functional, Homo sapiens
[4] = Effective conc. required to achieve 50% inhibition of HIV-1 IIIB multiplication in PBM (peripheral blood mononuclear) cells; assay type: functional, Homo sapiens
[5] = target: Human immunodeficiency virus type 1 reverse transcriptase (Human immunodeficiency virus 1) (UniProt Q72547); experiment: Cytotoxic conc. which reduces the cell viability of HIV-1 LAI infected T4 lymphoblastoid CEM-SS cells by 50%; assay type: functional, cell-based
[6] = system: MT4; experiment: Cytotoxic conc. which reduces the cell viability of […] T4 lymphoblastoid MT-4 cells by 50%; assay type: functional; details: Homo sapiens
Method in brief: (§3)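 Cytotoxicity was run in parallel, in the same experiment, on uninfected, compound-treated MT-4 or CEM-SS cells cultured 5 days. Viability was measured by MTT reduction to formazan (OD 540 nm). CC50 is the concentration reducing viability by 50%, calculated by median-effect analysis; means of duplicates.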

[7] = target: Human immunodeficiency virus type 1 reverse transcriptase (Human immunodeficiency virus 1) (UniProt Q72547); experiment: Cytotoxic concentration which reduces the cell viability of HIV-1 LAI infected T4 lymphoblastoid CEM-SS cells by 50%; assay type: functional, cell-based
[8] = Effective concentration required to achieve 50% inhibition of HIV-1 IIIB multiplication in PBM (peripheral blood mononuclear) cells; assay type: functional, Homo sapiens
[9] = Effective concentration. required to achieve 50% inhibition of HIV-2 D194 multiplication in PBM (peripheral blood mononuclear) cells; assay type: functional, Homo sapiens
[10] = system: MT4; experiment: Cytotoxic concentration. which reduces the cell viability of […] T4 lymphoblastoid MT-4 cells by 50%; assay type: functional; details: Homo sapiens; method in brief: as §3
[11] = Effective concentration required to achieve 50% inhibition of HIV-2 D194 multiplication in PBM (peripheral blood mononuclear) cells; assay type: functional, Homo sapiens
[12] = system: MT4; experiment: Cytotoxic concentration which reduces the cell viability of HIV-1 IIIB infected T4 lymphoblastoid MT-4 cells by 50%; assay type: functional; details: Homo sapiens; method in brief: as §3
[13] = system: CEM-SS; experiment: Effective concentration required to achieve 50% inhibition of HIV-1 181C (nevirapine-resistant HIV-1) multiplication in CEM-SS cells.; assay type: functional, cell-based; details: Homo sapiens
Method in brief: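 CEM-SS cells infected with 100 TCID50 of nevirapine-resistant HIV-1, 30 min adsorption, then washed to remove free virus. Cultured with a range of compound concentrations for 5 days. Virus production read as reverse transcriptase activity of virions released into culture supernatants. EC50 taken from a computer-generated median effect plot of dose-effect data; means of duplicate experiments.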

[14] = system: MT4; experiment: as §2; assay type: functional, cell-based; details: Homo sapiens
[15] = concentration of compound which reduces the cell viability by 50% against PBM (peripheral blood mononuclear) cells infected with HIV-1 IIIB cells.; assay type: functional; details: Homo sapiens
[16] = system: MT4; experiment: Effective concentration. required to achieve 50% inhibition of HIV-1 IIIB multiplication in hT4 lymphoblastoid MT-4 cells using MTT assay; assay type: functional, cell-based; details: Homo sapiens; method in brief: as §1

Compound | EC50 [1] [µM] | CC50 [2] [µM] | CC50 [7] [µM] | EC50 [8] [µM] | EC50 [11] [µM] | CC50 [12] [µM] | also measured
Nc1ccn([C@H]2CC[C@@H](CO)O2)c(=O)n1 [ZALCITABINE] | 2.4 | 10 |  |  |  |  | EC50 [3]: 0.07 µM; EC50 [4]: 0.016 µM; CC50 [5]: 34 µM; CC50 [6]: > 100 µM
COC(=O)CCc1cn(C2CC(N=[N+]=[N-])C(CO)O2)c(=O)[nH]c1=O (configuration not stated) | > 100 | > 100 | > 100 | > 100 |  |  | EC50 [9]: > 100 µM; CC50 [10]: > 100 µM
CCc1c(C)nc(O)c(NC(=O)CCCCCCCCCN)c1Cc1cc(C)cc(C)c1 |  |  | > 66 |  |  |  | 
Cc1cn(C2CC(N=[N+]=[N-])C(CO)O2)c(=O)n(CCC(=O)NCCCCCCCCCCN)c1=O (configuration not stated) | > 100 | 80 | 60 | 40 | > 100 | > 100 | 
Cc1cn([C@H]2C[C@H](N=[N+]=[N-])[C@@H](CO)O2)c(=O)[nH]c1=O [ZIDOVUDINE] | 0.02 | 75 |  |  |  |  | EC50 [3]: 0.006 µM; EC50 [4]: 0.001 µM; CC50 [5]: > 100 µM; CC50 [6]: > 100 µM
CCc1c(Sc2cc(C)cc(C)c2)n(CCCCC(=O)NCCCCCCCCCCNC(=O)CCn2c(=O)c(C)cn(C3CC(N=[N+]=[N-])C(CO)O3)c2=O)c(=O)[nH]c1=O (configuration not stated) | > 10 | > 25 | > 25 | 5.5 | > 25 | > 10 | EC50 [13]: 23 µM
CCc1c(C)nc(O)c(NC(=O)CNC(=O)CN)c1Cc1cc(C)cc(C)c1 |  |  | > 100 |  |  |  | 
CCc1c(C)nc(O)c(NC(=O)CCCCCCCCC(=O)O)c1Cc1cc(C)cc(C)c1 |  |  | > 10 |  |  |  | 
[N-]=[N+]=NC1CC(n2cc(CCC(=O)NCCCCCCCCCCN)c(=O)[nH]c2=O)OC1CO (configuration not stated) | > 100 | 77 | 38 | 75 | 68 | 60 | 
CCc1c(C)nc(O)c(NC(=O)CCCC(=O)O)c1Cc1cc(C)cc(C)c1 |  |  | 28 |  |  |  | 
CCc1c(C)nc(O)c(N)c1Cc1cc(C)cc(C)c1 |  |  | > 10 |  |  |  | 
CCc1c(Sc2cc(C)cc(C)c2)n(CCCCC(=O)NCCCCCCCCCCCCNc2ccn(C3CCC(CO)O3)c(=O)n2)c(=O)[nH]c1=O (configuration not stated) | 6.2 | > 10 | > 25 | 0.46 |  | > 10 | EC50 [13]: 0.53 µM
CCc1c(C)nc(O)c(NC(=O)CNC(=O)CNC(=O)OC(C)(C)C)c1Cc1cc(C)cc(C)c1 |  |  | > 100 |  |  |  | 
CCc1c(C)nc(O)c(NC(=O)CCCCCCCCCNC(=O)OC(C)(C)C)c1Cc1cc(C)cc(C)c1 |  |  | > 10 |  |  |  | 
CCc1c(C)nc(O)c(NC(=O)CCCCCCCCC(=O)OC)c1Cc1cc(C)cc(C)c1 |  |  | > 10 |  |  |  | 
CCc1c(C)nc(O)c(NC(=O)CCCC(=O)OC)c1Cc1cc(C)cc(C)c1 |  |  | > 100 |  |  |  | 
COC(=O)CCCNC(=O)CCc1cn(C2CC(N=[N+]=[N-])C(CO)O2)c(=O)[nH]c1=O (configuration not stated) | > 100 | > 100 | > 100 | > 100 | > 100 | 75 | 
CCc1c(Sc2cc(C)cc(C)c2)n(CCCCC(=O)NCCCCCCCCCCNC(=O)CCc2cn(C3CC(N=[N+]=[N-])C(CO)O3)c(=O)[nH]c2=O)c(=O)[nH]c1=O (configuration not stated) |  |  | > 25 | 5.1 | > 25 | 10 | EC50 [14]: > 10 µM; EC50 [13]: > 25 µM; CC50 [15]: > 25 µM
[N-]=[N+]=NC1CC(n2cc(CCC(=O)NCCCCN)c(=O)[nH]c2=O)OC1CO (configuration not stated) |  | > 100 | > 100 | > 100 | > 100 | > 100 | EC50 [16]: > 100 µM
CCOC(=O)CCn1c(=O)c(C)cn(C2CC(N=[N+]=[N-])C(CO)O2)c1=O (configuration not stated) | 4.3 | > 100 | > 100 | 2.1 | 8 | > 100 | 
CCc1c(Sc2cc(C)cc(C)c2)n(CCCCC(=O)OC)c(=O)[nH]c1=O | 0.33 | > 33 | > 33 | 0.18 | > 33 | > 10 | EC50 [13]: > 33 µM
NCCCCCCCCCCCCNc1ccn(C2CCC(CO)O2)c(=O)n1 (configuration not stated) | 100 | 61 | 48 | 2.9 | 4.7 | > 100 | 
CCc1c(Sc2cc(C)cc(C)c2)n(CCCCC(=O)NCCCCNC(=O)CCc2cn(C3CC(N=[N+]=[N-])C(CO)O3)c(=O)[nH]c2=O)c(=O)[nH]c1=O (configuration not stated) | > 10 | > 50 | > 55 | 4.3 | > 50 | > 10 | EC50 [13]: > 50 µM
